Compounds with a hit are over-represented: about 3.3% of the library has one in this group of screens.
C2C12 statin: suppression of simvastatin myotoxicity; 330,000 tested, 0.78% active; rescue of ATP level, % at 7.49 µM; C2C12 myotubes + simvastatin, ATP luminescence, 48 h; scaled: DMSO 0, geranylgeraniol control 100;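 active = mean ATP rescue above about 67%, or every replicate alone reaching that limit, limit read from the data, passing the limit was not always enough; inconclusive = no clear call, values can overlap the other calls; inactive = mean under the limit and some replicate under it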;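 also: myotubes were challenged with 10 µM simvastatin during compound exposure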
E-sel inducer: E-selectin induction on HUVECs; 260,000 tested, 0.37% active; P16581; activation, % at 7.58 µM; AID 686992; HUVEC E-selectin immunofluorescence imaging; normalized: neutral wells 0, TNF-alpha wells 100;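 active = mean E-selectin-positive cell signal at least 10% of the positive control, reached in at least 60% of replicates, without over 20% cell loss; inconclusive = no rule given, readout overlaps actives, possibly toxicity-flagged; inactive = the rest, including those meeting only one limit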
Target sequence (P16581 whole entry, looked up): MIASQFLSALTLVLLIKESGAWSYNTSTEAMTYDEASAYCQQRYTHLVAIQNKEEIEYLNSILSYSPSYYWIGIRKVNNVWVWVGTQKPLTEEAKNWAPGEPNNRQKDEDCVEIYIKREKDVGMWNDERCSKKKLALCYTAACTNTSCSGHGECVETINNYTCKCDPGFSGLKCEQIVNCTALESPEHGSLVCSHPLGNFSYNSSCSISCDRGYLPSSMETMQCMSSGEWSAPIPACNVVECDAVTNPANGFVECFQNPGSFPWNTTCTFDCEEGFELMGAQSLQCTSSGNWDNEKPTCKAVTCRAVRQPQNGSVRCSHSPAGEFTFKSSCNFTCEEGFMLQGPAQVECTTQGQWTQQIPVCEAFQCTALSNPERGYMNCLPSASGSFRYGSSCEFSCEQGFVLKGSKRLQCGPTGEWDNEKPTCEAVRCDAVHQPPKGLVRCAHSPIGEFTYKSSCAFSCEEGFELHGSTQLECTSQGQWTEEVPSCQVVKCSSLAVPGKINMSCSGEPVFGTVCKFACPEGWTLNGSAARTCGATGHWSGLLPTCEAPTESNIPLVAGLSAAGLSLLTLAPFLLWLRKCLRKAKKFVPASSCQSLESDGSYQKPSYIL
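material = human umbilical vein endothelial cells (HUVEC), E-selectin induction | quantity = 3,000 cells/well | medium = EGM-2 growth medium on 0.1% gelatin-coated wells | technique = immunofluorescence imaging | read-out basis = % PE-positive cells | control set = TNF-alpha positive control, DMSO neutral control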
FGF22 binding: binders of recombinant human FGF22 by thermal shift. Q9HCT0. AID 651658. activity (Tm shift, normalised), % at 9.99 µM. SYPRO orange fluorescence; percent of sucrose octasulfate shift, DMSO zero. 340,000 tested, 1.5% active;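 active = mean Tm shift, scaled 0 neutral to 100 positive control, at about 1.3% or above, every replicate too, limit read from the data; inconclusive = no clear call, values can overlap the other calls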
Xi reactivation: reactivates the inactive X chromosome in mouse fibroblasts; XiGFP mouse fibroblasts, % GFP-positive cells imaging, 3 d; cells co-treated with 5-aza-dC sensitizer; scaled so ellipticine positive control = 100%; activation, % at 7.58 µM; 360,000 tested, 0.055% active;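 active = mean normalized replicate activation at least 10% and every replicate at or above 10%; inconclusive = only one of the two criteria met; inactive = mean below 10% and not all replicates reach 10%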
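System: 68-5-11 XiGFP fibroblast line | Buffer or medium: DMEM containing 5-aza-dC | Compound: Single point | Times: Compounds 3 days, fix/stain 15 min at room temperature | Benchmarks: Positive control ellipticine, 6 µM final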
DENV2 CPE: inhibitors of DENV2 cytopathic effect | DENV2-infected cells, cytopathic effect rescue, plate reader | 350,000 tested, 1.7% active | CPE inhibition, % at 9.99 µM; in the data active = CPE inhibition above about 20%, passing the limit was not always enough; inconclusive = no clear call, values can overlap the other calls; tested in BHK-21 cells
PglD inh: inhibitors of Campylobacter jejuni PglD acetyltransferase; inhibition, % at 12.5 µM; purified PglD enzyme, DTNB colorimetric CoA detection; AID 602405; 360,000 tested, 0.098% active; in the data active = inhibition above about 16%, passing the limit was not always enough; inconclusive = no clear call, values can overlap the other calls
A number is an active result; 0 = inactive; ? = inconclusive; - = no result given; ! = a repeat was not active.

SMILES | C2C12 statin | E-sel inducer | FGF22 binding | Xi reactivation | DENV2 CPE | PglD inh
C[C@@H]1CN([C@@H](C)CO)C(=O)c2cc(C3=CCCCC3)cnc2O[C@@H]1CN(C)Cc1ccccn1 | 0 | 0 | 0 | 0 | 0 | 0
Cc1cc(C)cc(-n2c(C)cc(/C=N/NC(=O)c3ccncc3)c2C)c1 | 0 | 0 | 0 | 0 | 0 | 0
CC=Cc1ccc2n(c1=O)C[C@@H]1[C@@H](CO)[C@H](C(=O)NC3Cc4ccccc4C3)[C@H]2N1C(C)=O (mixture of isomers) | 0 | 0 | 0 | 0 | 31.0 | 0
COc1ccc(NC(=O)C2Cc3cccc(OC)c3O/C2=N\O)cc1 (configuration not stated) | 0 | - | 0 | 0 | 0 | 0
COc1ccc(NC(=O)N(C)C[C@@H]2Oc3c(NC(=O)CCCCCC(=O)Nc4ccccc4N)cccc3C(=O)N([C@@H](C)CO)C[C@@H]2C)cc1 | - | 0 | 0 | 0 | 0 | -
COC(=O)C[C@@H]1C[C@H]2c3cc(NC(=O)CC4CC4)ccc3O[C@H]2[C@@H](CO)O1 | 0 | 0 | 0 | 0 | 24! | 0
C[C@@H]1CN([C@@H](C)CO)C(=O)Cc2cc(NC(=O)c3ccncc3)ccc2O[C@@H]1CN(C)C(=O)Nc1ccc(F)cc1 | 0 | 0 | - | 0 | - | -
Cc1ccc(C(=O)COC(=O)CCC(=O)Nc2ccccc2Cl)cc1[N+](=O)[O-] | - | - | - | 0 | - | 0
O=C(CC1CC1)N[C@H]1C[C@@H]2O[C@H](CO)CC[C@@H]2O[C@@H]1CCc1ccc(C#Cc2ccccc2)cc1 | - | - | 0 | - | 28 | -
CCOC(=O)N1CCN(C(=O)COC(=O)COc2c(C)cc(C)cc2C)CC1 | 0 | 0 | - | 0 | 0 | 0
CSc1ccccc1C(=O)C1CCCN(Cc2cnn(-c3ccccc3)c2)C1 (configuration not stated) | - | - | 43 | 0 | 0 | -
Cc1cccc(Nc2nc(N)nc(CN3CCN(c4ccccc4)CC3)n2)c1 | 0 | - | - | - | - | 0
CC(C)CC#Cc1ccc2c(c1)O[C@H](CN(C)C(=O)CC1CC1)[C@H](C)CN([C@H](C)CO)S2(=O)=O | 0 | 0 | 0 | 0 | 0 | 0
O=C(Cc1ccccc1)N1CC(=O)N2[C@H](CO)[C@@H](c3ccc(C#Cc4ccccc4)cc3)[C@H]2C1 | - | 0 | - | 0 | 0 | -
O=C(C[C@H]1C[C@@H]2c3cc(NC(=O)CC4CC4)ccc3O[C@@H]2[C@H](CO)O1)NCc1ccccc1 | 0 | 0 | 0 | 0 | 98 | 0
COc1cc(OC)c(C(=O)OCC(=O)NC2CCCCCCC2)cc1OC | - | 0 | 0 | 0 | 0 | -
Nc1ccc(N2C(=O)c3ccccc3C2=O)c(Cl)c1 | 0 | 0 | 0 | 0 | 38.5 | 0
CO[C@@H]1CN(C)C(=O)c2ccc(NC(=O)c3cc(C)on3)cc2OC[C@@H](C)N(C)C[C@@H]1C | 0 | 0 | 0 | 0 | 0 | 0
CCCNC(=O)N1CC2(C1)[C@H](c1ccccc1)[C@@H](CO)N2C(=O)C1CCCCC1 | - | 0 | 0 | 0 | 0 | -
O=C(C[C@H]1C=C[C@@H](NC(=O)Nc2ccc(C(F)(F)F)cc2)[C@@H](CO)O1)NCc1ccccn1 | - | 0 | 0 | 0 | 20 | -
C[C@@H]1CN([C@@H](C)CO)C(=O)c2cccc(NS(=O)(=O)c3ccc(F)cc3)c2O[C@@H]1CN(C)Cc1ccc(C(F)(F)F)cc1 | 0 | 0 | 0 | 0 | 0 | 0
O=C(O)CSc1nc2sc3c(c2c(=O)n1Cc1ccccc1)CCCCC3 | 0 | 0 | 0 | 0 | 0 | 0
CCCCNc1c([N+](=O)[O-])c(=O)n(C)c2ccccc12 | 0 | 48 | 0 | 0 | 0 | 0
COc1ccc2c3c([nH]c2c1)[C@H](CO)N(S(C)(=O)=O)CC31CCN(CC2CCOCC2)CC1 | - | 0 | 0 | 0 | 0 | -
CN1C(=O)c2cc(NC(=O)c3ccc4c(c3)OCO4)ccc2OC[C@H]2O[C@@H](CC(=O)O)CC[C@H]21 | 0 | 0 | 0 | 0 | 68.9 | 0
SMILES | C2C12 statin | E-sel inducer | FGF22 binding | Xi reactivation | DENV2 CPE | PglD inh
C[C@@H]1CN([C@@H](C)CO)S(=O)(=O)c2ccc(C#CC3CC3)cc2O[C@H]1CN(C)CC1CCOCC1 | 0 | 0 | 0 | 0 | 0 | 0
C[C@H](CO)N1C[C@H](C)[C@@H](CN(C)C(=O)Nc2ccc(F)cc2)Oc2ccc(NS(=O)(=O)c3ccccc3)cc2C1=O | 0 | 0 | 0 | 0 | 0 | 0
COc1cccc(S(=O)(=O)Nc2ccc3c(c2)OC[C@H](C)NC[C@H](C)[C@@H](OC)CN(C)C3=O)c1 | - | 0 | 0 | 0 | 0 | -
C[C@H](CO)N1C[C@H](C)[C@@H](CN(C)C(=O)c2ccccc2)OCCCC[C@H](C)Oc2ccc(NC(=O)C3CCCCC3)cc2C1=O | 0 | 0 | 0 | 0 | 33.6 | 0
CCC(=O)c1ccc(OCC(=O)NNC(=O)c2cc(C)oc2C)cc1 | 0 | 48.8 | 0 | 0 | 0 | 0
O=C(Nc1cccc(NC(=O)c2ccccc2F)c1)c1ccccc1 | 107 | 0 | 0 | 0 | 0 | 0
C[C@H](CO)N1C[C@H](C)[C@@H](CN(C)Cc2ccccc2)Oc2ccc(NS(=O)(=O)c3ccc(Cl)cc3)cc2CC1=O | 0 | 0 | 0 | 0 | 0 | 0
Cc1cc(=O)n2c(-c3ccccc3C)n[nH]c2n1 | - | - | - | - | - | 0
C[C@H](CO)N1C[C@H](C)[C@H](CN(C)S(=O)(=O)c2ccc(Cl)cc2)Oc2ccc(NC(=O)Nc3ccc(F)cc3)cc2CC1=O | 0 | 39.8 | 0 | 0 | 0 | 0
CCCNC(=O)C[C@H]1CC[C@@H]2[C@@H](COc3ccc(NC(=O)Nc4ccccc4F)cc3C(=O)N2C)O1 | 0 | 0 | 0 | 0 | 0 | 0
CN(CC(=O)Nc1ccccc1Cl)C(=O)COC(=O)c1ccc(-c2ccc(O)cc2)cc1 | 0 | - | 0 | 0 | 0 | 0
COc1ccc(NC(=O)N(C)C[C@@H]2OCCCC[C@@H](C)Oc3ccc(NC(=O)Nc4ccccc4)cc3C(=O)N([C@H](C)CO)C[C@H]2C)cc1 | - | 0 | 0 | 0 | 0 | 0
C=CCSc1nnc(CSc2nc3sc4c(c3c(=O)[nH]2)CCCC4)n1-c1ccccc1 | 120.4 | - | - | - | - | 0

Compound activity (PubChem BioAssay)
